For series [1], the species on record is Cavia porcellus. Nature of the series: Intrinsic activity at muscarinic M3 receptor in guinea pig ileum after 45 mins relative to bethanechol. The class given is tissue-based. An outline of the steps:
(§1)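 Guinea pig left atrium (M2) and ileum (M3) preparations. Intrinsic activity is the ratio of the compound's maximum response to the maximum response of bethanechol in that tissue. The pD2 is the −log of the agonist concentration giving 50% of the maximum response attainable in the tissue.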

The nature of series [2]: Antagonist activity at muscarinic M1 receptor in rabbit vas deferens assessed as dissociation constant after 45 mins. The class given is functional, Oryctolagus cuniculus.
Series [3] in a line: Antagonist activity at muscarinic M2 receptor in guinea pig left atrium assessed as dissociation constant after 45 mins. The class given is functional, Cavia porcellus, Cardiac atrium. An outline of the steps:
(§2)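 Isolated guinea pig tissues: left atrium (M2), ileum (M3) and lung strips (putative M4). Antagonist dissociation constants were calculated by the Furchgott method and reported as pKB, as mean ± SEM of four to six independent experiments. Agonist reference for the tissue responses was bethanechol.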

The target in series [4] is T1, Muscarinic acetylcholine receptor M2 (Homo sapiens, UniProt P08172).
T1 sequence (P08172 whole entry): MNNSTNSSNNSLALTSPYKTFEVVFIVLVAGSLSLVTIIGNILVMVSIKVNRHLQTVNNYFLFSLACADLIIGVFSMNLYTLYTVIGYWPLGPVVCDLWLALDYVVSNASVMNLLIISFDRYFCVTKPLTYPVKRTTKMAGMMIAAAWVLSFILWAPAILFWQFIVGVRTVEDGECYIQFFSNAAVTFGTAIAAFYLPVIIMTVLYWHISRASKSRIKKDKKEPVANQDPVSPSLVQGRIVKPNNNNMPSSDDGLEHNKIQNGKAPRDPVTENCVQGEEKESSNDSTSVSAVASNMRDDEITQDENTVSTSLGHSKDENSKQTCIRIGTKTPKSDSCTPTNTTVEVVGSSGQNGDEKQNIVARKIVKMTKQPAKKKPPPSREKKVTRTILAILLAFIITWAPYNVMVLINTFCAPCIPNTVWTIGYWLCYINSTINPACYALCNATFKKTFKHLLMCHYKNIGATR
Nature of the series: Displacement of [3H]N-methylscopolamine from human muscarinic M2 receptor expressed in CHO cells after 120 mins by scintillation counting. The format is cell-based.

Series [5] is filed under the species Cavia porcellus. Kind of series: Intrinsic activity at muscarinic M2 receptor in guinea pig left atrium after 45 mins relative to bethanechol. The format is tissue-based. The note with it: Cardiac atrium. The method, boiled down: as §1
Series [6] concerns Rattus norvegicus. Kind of series: Cardiovascular toxicity in anaesthetized Wistar rat assessed as changes in mean arterial pressure at 1 ug/kg, iv. The format is organism-based, Artery. The note with it: in vivo, 0.001 mg/kg.
Series [7] has as its system Rattus norvegicus. Kind of series: Reduction in volume induced contraction of iv dosed anaesthetized Wistar rat urinary bladder assessed as inhibition of VIBC amplitudes relative to untreated control. The class given is functional.
The target of series [8] is T2, Muscarinic acetylcholine receptor M5 (Homo sapiens, UniProt P08912).
T2 sequence (P08912 whole entry): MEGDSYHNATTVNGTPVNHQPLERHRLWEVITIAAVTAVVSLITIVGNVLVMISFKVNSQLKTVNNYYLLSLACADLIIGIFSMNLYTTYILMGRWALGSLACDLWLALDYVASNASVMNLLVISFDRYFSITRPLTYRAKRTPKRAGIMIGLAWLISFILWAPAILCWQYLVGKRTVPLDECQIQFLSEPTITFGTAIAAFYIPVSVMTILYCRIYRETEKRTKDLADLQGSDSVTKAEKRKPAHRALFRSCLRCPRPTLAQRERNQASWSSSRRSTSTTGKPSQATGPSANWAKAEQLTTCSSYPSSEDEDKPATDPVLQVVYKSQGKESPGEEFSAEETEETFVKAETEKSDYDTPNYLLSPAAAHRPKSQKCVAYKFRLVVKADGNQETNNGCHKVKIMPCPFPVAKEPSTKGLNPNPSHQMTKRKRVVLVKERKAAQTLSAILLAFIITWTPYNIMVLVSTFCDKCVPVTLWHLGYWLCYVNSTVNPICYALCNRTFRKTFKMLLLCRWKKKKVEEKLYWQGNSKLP
Kind of series: Displacement of [3H]N-methylscopolamine from human muscarinic M5 receptor expressed in CHO cells after 120 mins by scintillation counting. The format is cell-based. (Loss of bound radioactivity is the signal in a displacement assay; it reports binding, not function.)

Series [9] can be described thus: Antagonist activity at muscarinic M3 receptor in guinea pig ileum assessed as dissociation constant after 45 mins. The class given is functional, Cavia porcellus. The method, boiled down:
as §2

Series [10] has as its system Rattus norvegicus. Nature of the series: Reduction in volume induced contraction of iv dosed anaesthetized Wistar rat urinary bladder assessed as inhibition of AUC peaks from saline baseline. Conditions: read-out: ID50 (the source's name). The class given is functional.
The test system of series [11] is Rattus norvegicus. Nature of the series: Cardiovascular toxicity in anaesthetized Wistar rat assessed as changes in heart rate at 1 ug/kg, iv. The format is organism-based. Conditions: in vivo, 0.001 mg/kg.
The nature of series [12]: Antagonist activity at muscarinic M4 receptor in guinea pig lung strips assessed as dissociation constant after 45 mins. The format is functional, Cavia porcellus. An outline of the steps: as §2
Series [13] in a line: Agonist potency at muscarinic M3 receptor in guinea pig ileum after 45 mins. The format is functional, Cavia porcellus. An outline of the steps:
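Isolated guinea pig ileum (M3) functional assay. pD2 is the −log of the agonist concentration giving 50% of the maximum response attainable in that tissue. Intrinsic activity is the ratio of the agonist's maximum response to that of bethanechol. Results are mean ± SEM of four to six independent experiments.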

The species entered for series [14] is Cavia porcellus.
In series [15] the target is T3, Muscarinic acetylcholine receptor M4 (Homo sapiens, UniProt P08173).
T3 sequence (P08173 whole entry): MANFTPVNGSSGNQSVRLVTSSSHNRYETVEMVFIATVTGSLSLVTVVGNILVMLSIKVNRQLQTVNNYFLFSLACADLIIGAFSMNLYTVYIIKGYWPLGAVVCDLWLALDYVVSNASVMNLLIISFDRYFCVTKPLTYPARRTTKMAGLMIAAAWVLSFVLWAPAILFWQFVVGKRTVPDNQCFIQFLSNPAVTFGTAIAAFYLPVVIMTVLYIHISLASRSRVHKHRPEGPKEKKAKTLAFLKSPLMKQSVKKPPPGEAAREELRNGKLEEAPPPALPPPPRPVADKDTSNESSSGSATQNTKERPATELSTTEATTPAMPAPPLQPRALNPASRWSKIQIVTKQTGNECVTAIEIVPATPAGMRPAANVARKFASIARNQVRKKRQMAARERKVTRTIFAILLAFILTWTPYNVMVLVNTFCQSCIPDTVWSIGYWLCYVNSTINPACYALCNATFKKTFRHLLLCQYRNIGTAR
Kind of series: Displacement of [3H]N-methylscopolamine from human muscarinic M4 receptor expressed in CHO cells after 120 mins by scintillation counting. The class given is cell-based.

The species named for series [16] is Cavia porcellus. Kind of series: Antagonist activity at muscarinic M4 receptor in guinea pig lung strips up to 10 uM after 45 mins. The format is functional. The method, boiled down: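 Guinea pig lung strips (putative M4) were tested for agonist activity and then for antagonism at concentrations up to 10 μM. Dissociation constants (pKB) were calculated by the Furchgott method from four to six independent experiments.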

Series [17] can be described thus: Agonist potency at muscarinic M2 receptor in guinea pig left atrium after 45 mins. The format is functional, Cavia porcellus, Cardiac atrium.

The structures appear in SMILES notation. Activity calls are given as the source filed them. No cut-off for these calls is given here.

As a reminder, the pKb is −log10 of the Kb, conventionally taken in molar units. The Ki is the equilibrium dissociation constant of an inhibitor or competing ligand from its target. For `C[N+](C)(C)C[C@H]1COCC(c2ccccc2)(c2ccccc2)O1.[I-]`, the Intrinsic activity in the series filed under Cavia porcellus [1] and in the series filed under Cavia porcellus [5] was 0 each time. For the same compound, the pKb in series [2] stood at 8.86; in series [3], 7.31; in series [9], 8.52; in series [12], 6.7. In addition, the values for the Ki in series [4] and in series [8] were 0.00282 µM and 0.0017 µM, respectively. Besides, the Activity is listed as -12% in the series with Rattus norvegicus [6] and 5% in the series on Rattus norvegicus [11]. In the series with Rattus norvegicus [7], the Imax was 96%. Further, the ED50 in the series with Rattus norvegicus [10] stood at 0.201 mg/kg.
As to `C[N+](C)(C)C[C@@H]1COCC(c2ccccc2)(c2ccccc2)O1.[I-]`, the Intrinsic activity in the series filed under Cavia porcellus [1] and in the series filed under Cavia porcellus [5] was 0 each time. In addition, the pKb in series [3] worked out at 6.67; in series [12], 6.62. Besides, the figures for the Ki in series [4] and in [8] were 0.0331 µM and 0.107 µM, respectively.
Turning to `CN(C)C[C@H]1COCC(c2ccccc2)(c2ccccc2)O1.O=C(O)C(=O)O`, the Intrinsic activity in the series listed under Cavia porcellus [1] and in the series listed under Cavia porcellus [5] was 0 in each case. The pKb in series [3] stood at 7.63; in series [12] it was 6.94. For the same compound, the figures for the Ki in [4] and in [8] were 0.00977 µM and 0.00182 µM, respectively.
On to `CN(C)C[C@@H]1COCC(c2ccccc2)(c2ccccc2)O1.O=C(O)C(=O)O`, for which the Intrinsic activity in the series filed under Cavia porcellus [1] and in the series filed under Cavia porcellus [5] was 0 throughout. Moreover, the pKb in [3] worked out at 7. The Ki is 0.0955 µM in series [4] and 0.0813 µM in series [8].
As for `CN(C)C[C@@H]1COC(c2ccccc2)(c2ccccc2)O1.O=C(O)C(=O)O`, the pKb in series [3] was 7.11; in [9] it was 6.38.
As for `C[C@H]1COC[C@@H](C[N+](C)(C)C)O1.[I-]`, the Intrinsic activity in the series filed under Cavia porcellus [1] and in the series filed under Cavia porcellus [5] was 1 each time. The compound also displayed a pD2 in series [13] of 7.34.
On to `C[N+](C)(C)CC1COCC(c2ccccc2)(c2ccccc2)O1.[I-]` (racemic), for which the Intrinsic activity in the series listed under Cavia porcellus [1] and in the series filed under Cavia porcellus [5] was 0 in each case. The pKb in series [3] stood at 8.21; in [9], 8.34; in series [12] it was 7.77. The values for the Ki in series [4] and in series [8] were 0.00575 µM and 0.00437 µM, respectively.
As to `CN(C)CC1COCC(c2ccccc2)(c2ccccc2)O1.O=C(O)C(=O)O` (racemic), the Intrinsic activity in the series filed under Cavia porcellus [1] and in the series filed under Cavia porcellus [5] was 0 throughout. Besides, the pKb in [2] is listed as 7.86; in series [3] it was 6.95; in series [9] it was 8.24; in series [12], 7.02. The Ki in series [4] is 0.0166 µM; in series [8], 0.00537 µM. Also, the Activity is given as -18% in the series on Rattus norvegicus [6] and 4% in the series with Rattus norvegicus [11]. Moreover, the Imax in the series with Rattus norvegicus [7] came out at 72%. For the same compound, the ED50 with Rattus norvegicus [10] turned out to be 0.134 mg/kg.
With `CC[C@H]1COC[C@@H](C[N+](C)(C)C)O1.[I-]` (relative stereo), the Intrinsic activity in the series listed under Cavia porcellus [1] and in the series listed under Cavia porcellus [5] was 1 each time. Also, the pD2 result in the series filed under Cavia porcellus [14] is “inactive”. Besides, the Ki in [15] is 25.1 µM; in series [4], 6.31 µM; in series [8], 26.3 µM. The result in the series filed under Cavia porcellus [16] was inactive. The pD2 is 5.62 in series [17] and 4.82 in [13].
As to `CC[C@@H]1COC[C@@H](C[N+](C)(C)C)O1.[I-]` (relative stereo), the Intrinsic activity in the series filed under Cavia porcellus [1] worked out at 1; in the series listed under Cavia porcellus [5] it was 0.7. Besides, the pD2 result in the series filed under Cavia porcellus [14] was “inactive”. Also, the inhibition constant (Ki) in [15] is above 100 µM; in series [4], 18.2 µM; in [8], above 100 µM. Further, in the series listed under Cavia porcellus [16], the result was inactive. Besides, the pD2 in series [17] is 5.45; in [13] it was 5.19.
Regarding `C[N+](C)(C)C[C@@H]1COC[C@H](c2ccccc2)O1.[I-]` (relative stereo), the Intrinsic activity in the series listed under Cavia porcellus [1] and in the series filed under Cavia porcellus [5] was 0 in each case. The same compound had an inhibition constant (Ki) in [15] of 12.3 µM. Further, the pKb came out at 5.56 in series [3] and 5.24 in series [12].
For the compound `C[N+](C)(C)C[C@@H]1COC[C@@H](c2ccccc2)O1.[I-]` (relative stereo), the Intrinsic activity in the series listed under Cavia porcellus [1] and in the series filed under Cavia porcellus [5] was 0 throughout. The Ki in series [15] is 29.5 µM. Moreover, the pKb in [3] was 5.14; in series [9] it was below 5; in series [12], below 5.
Regarding `C[N+](C)(C)C[C@@H]1COC[C@H](C(c2ccccc2)c2ccccc2)O1` (relative stereo), the Ki in series [15] is 11.2 µM; in [4] it was 28.2 µM; in series [8] it was 7.59 µM.
The matching figures for `C[N+](C)(C)C[C@@H]1COC[C@@H](C(c2ccccc2)c2ccccc2)O1` (relative stereo): 17 µM, 79.4 µM and 31.6 µM.
Take `C[N+]1(C)CCC(OC(=O)C(c2ccccc2)c2ccccc2)CC1.[I-]` [4-DAMP]: the pKb is 8 in series [3], 9.02 in [9] and 9.4 in series [12].
For `COc1ccccc1CNCCCCCCNCCCCCCCCNCCCCCCNCc1ccccc1OC` [METHOCTRAMINE] the same measures were 7.8, 6.3 and 7.6.
Consider `CCN(CC)CC#CCOC(=O)C(O)(c1ccccc1)C1CCCCC1` (stereo not given) [OXYBUTYNIN], for which the Intrinsic activity in the series listed under Cavia porcellus [1] and in the series filed under Cavia porcellus [5] was 0 in each case. For the same compound, the Activity in the series with Rattus norvegicus [6] was found to be 20%; with Rattus norvegicus [11] it was 7%. In addition, the Imax with Rattus norvegicus [7] is 75%. For the same compound, in the series with Rattus norvegicus [10], the ED50 turned out to be 0.347 mg/kg.
